According to ChEMBL document CHEMBL4340510, “Design, synthesis, and biological evaluation of truncated deguelin derivatives as Hsp90 inhibitors” (Eur J Med Chem, 2019):
pIC50: −log10 of the molar value. The source made the active and inactive calls. The rule behind the calls is not given here.

What was measured:
MCF7 [1] = test: Induction of apoptosis in human MCF7 cells assessed as cell rounding at 0.5 to 4 uM after 36 hrs by hoechst 33258 staining-based fluorescence microscopy; assay type: functional
Method in brief: (§1)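 Approximately 5×10^4 cells per well are exposed to 0, 0.5, 1.0, 2.0 or 4.0 μM for 36 h. Cells are PBS-washed and fixed in 4% paraformaldehyde for 30 min. They are stained with 20 μg/ml Hoechst 33258 for 15 min at room temperature in the dark, and nuclear morphology is examined by fluorescence microscopy.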

MCF7 [2] = test: Cell cycle arrest in human MCF7 cells assessed as increase in accumulation at G2 phase after 48 hrs by propidium iodide staining-based flow cytometry; assay type: functional
Method in brief: (§2)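 5×10^4 cells are seeded, incubated overnight, then treated 48 h. Cells are washed in cold PBS and fixed in 70% ethanol at −20 °C for 12 h. They are then stained with 100 µg/mL RNase plus 50 µg/mL PI in PBS, 37 °C for 30 min. DNA content is measured by flow cytometry.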

MCF7 [3] = test: Induction of apoptosis in human MCF7 cells assessed as increase in late apoptotic cells after 36 hrs by Annexin V-FITC/propidium iodide double staining-based flow cytometry; assay type: functional, cell-based
Method in brief: (§3)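 Cells (1×10^5/well) are cultured 24 h, then treated in triplicate for 36 h at 0.5, 1.0, 2.0 or 4.0 μM. Vehicle is 1‰ DMSO in complete medium. Cells are stained with FITC-Annexin V and PI for 15 min in the dark and analysed by flow cytometry. Mean±SD of three independent experiments.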

A549 = test: Antiproliferative activity against human A549 cells after 72 hrs by MTT assay; assay type: functional, cell-based; conditions: A549, 72 h
Method in brief: (§4)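 Cells in RPMI 1640 are seeded at 4,000 cells/well and held 24 h at 37 °C, 5% CO2. Medium is replaced with compound-containing medium (DMSO ≤0.25%) for 72 h at 37 °C. MTT read-out by absorbance at 570 nm. Quadruplicate wells, repeated three times; values are means of three independent experiments.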

MCF7 [4] = test: Cell cycle arrest in human MCF7 cells assessed as accumulation at G1 phase at 0.5 uM after 48 hrs by propidium iodide staining-based flow cytometry (reference value: 60.61%); assay type: functional; method in brief: as §2
MCF7 [5] = test: Antimigratory activity in human MCF7 cells at 250 to 1000 nM after 24 hrs by phase contrast inverted microscopy-based scratch wound healing assay; assay type: functional, cell-based
Method in brief: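 Cells are grown to confluence in DMEM with 10% FBS and scratched with a sterile 200 μL pipette tip. Wounds are imaged by phase contrast on an inverted microscope (10× objective) at 0, 24 and 48 h. Eight images per treatment are analysed by drawing lines at the wound edges of migrating cells.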

MCF7 [6] = test: Induction of apoptosis in human MCF7 cells assessed as decrease in Bcl-xL expression at 1 to 4 uM after 48 hrs by Western blot analysis
NCI-H1299 [7] = test: Antiproliferative activity against human NCI-H1299 cells after 72 hrs by MTT assay; assay type: functional, cell-based; conditions: NCI-H1299, 72 h; method in brief: as §4
MCF7 [8] = test: Induction of apoptosis in human MCF7 cells assessed as increase in early apoptotic cells after 36 hrs by Annexin V-FITC/propidium iodide double staining-based flow cytometry; assay type: functional, cell-based; method in brief: as §3
MCF7 [9] = test: Induction of apoptosis in human MCF7 cells assessed as increase in late apoptotic cells at 0.5 to 4 uM after 36 hrs by Annexin V-FITC/propidium iodide double staining-based flow cytometry relative to control; assay type: functional; method in brief: as §3
MCF7 [10] = test: Cell cycle arrest in human MCF7 cells assessed as accumulation at G1 phase at 4 uM after 48 hrs by propidium iodide staining-based flow cytometry (reference value: 60.61%); assay type: functional; method in brief: as §2
MCF7 [11] = test: Cell cycle arrest in human MCF7 cells assessed as accumulation at G2 phase at 4 uM after 48 hrs by propidium iodide staining-based flow cytometry (reference value: 22.74%); assay type: functional; method in brief: as §2
[12] = target: Heat shock protein HSP 90-alpha (Homo sapiens, UniProt P07900); test: Inhibition of FITC-geldanamycin binding to recombinant human full-length C-terminal His-tagged HSP90alpha […] (1 to 732 residues) expressed in Escherichia coli after 1 hr by fluorescence polarization assay
NCI-H1299 [13] = test: Antiproliferative activity against human NCI-H1299 cells assessed as inhibition of cell growth at 10 uM after 72 hrs by MTT assay relative to control; assay type: functional; conditions: NCI-H1299, 72 h, read-out: GI; method in brief: as §4
MCF7 [14] = test: Induction of apoptosis in human MCF7 cells assessed as rounding of nuclei at 0.5 to 4 uM after 36 hrs by hoechst 33258 staining-based fluorescence microscopy; assay type: functional, cell-based; method in brief: as §1
MCF7 [15] = test: Cell cycle arrest in human MCF7 cells assessed as accumulation at G2 phase at 4 uM after 48 hrs by propidium iodide staining-based flow cytometry (reference value: […])
[16] = target: Heat shock protein HSP90 (Homo sapiens) (UniProt P07900+P08238); test: Inhibition of HSP90 in human MCF7 cells assessed as decrease in phosphorylation of MAPK after 48 hrs by Western blot analysis; assay type: cell-based
Method in brief: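 Cells are treated 48 h and washed twice in ice-cold PBS. They are lysed on ice for 20 min and spun at 13,000 g, 4 °C. 20 μg protein is run on 8-12% SDS-PAGE and transferred to PVDF. Membranes are probed overnight at 4 °C with primary antibodies (Bcl-xL, cleaved caspase-3, mTOR/p-mTOR, MAPK/p-MAPK, Akt/p-Akt, HIF-1α, survivin; β-actin/GAPDH loading). HRP secondary and chemiluminescence detection follow.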

MCF7 [17] = test: Cell cycle arrest in human MCF7 cells assessed as accumulation at S phase at 0.5 uM after 48 hrs by propidium iodide staining-based flow cytometry (reference value: 16.64%); assay type: functional; method in brief: as §2
MCF7 [18] = test: Cell cycle arrest in human MCF7 cells assessed as accumulation at S phase at 2 uM after 48 hrs by propidium iodide staining-based flow cytometry (reference value: 16.64%); assay type: functional; method in brief: as §2
MCF7 [19] = test: Cell cycle arrest in human MCF7 cells assessed as accumulation at G2 phase at 2 uM after 48 hrs by propidium iodide staining-based flow cytometry (reference value: 22.74%); assay type: functional; method in brief: as §2
MCF7 [20] = test: Cell cycle arrest in human MCF7 cells assessed as accumulation at G2 phase at 1 uM after 48 hrs by propidium iodide staining-based flow cytometry (reference value: 22.74%); assay type: functional; method in brief: as §2
NCI-H1299 [21] = test: Antiproliferative activity against human NCI-H1299 cells assessed as inhibition of cell growth at 1 uM after 72 hrs by MTT assay relative to control; assay type: functional; conditions: NCI-H1299, 72 h, read-out: GI; method in brief: as §4
MCF7 [22] = test: Potency index, ratio of deguelin IC50 to test compound IC50 for human MCF7 cells; assay type: functional
Method in brief: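 MTT assay on MCF-7 cells. Cells were seeded at 4,000/well and pre-incubated 24 h at 37 °C in humidified 5% CO2, then exposed to a range of compound concentrations for 72 h, with DMSO at no more than 0.25%. Absorbance was read at 570 nm, in quadruplicate, repeated three times. The IC50 for each test compound and for deguelin is the mean of three independent experiments, and the index is the deguelin IC50 divided by the compound IC50.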

MCF7 [23] = test: Cell cycle arrest in human MCF7 cells assessed as accumulation at G1 phase at 1 uM after 48 hrs by propidium iodide staining-based flow cytometry (reference value: 60.61%); assay type: functional; method in brief: as §2

COc1cc(OC)c(OC)cc1CC(=O)c1ccc2c(c1OC)C=CC(C)(C)O2
Activity (MCF7 [1]): Active
Activity (MCF7 [2]): Dose-dependent effect
Activity (MCF7 [3]): Dose-dependent effect
pIC50 (A549): 5.46
Activity (MCF7 [4]): 57.49%
Activity (MCF7 [5]): Active
Activity (MCF7 [6]): Active
pIC50 (NCI-H1299 [7]): 5.47
Activity (MCF7 [8]): Dose-dependent effect
Activity (MCF7 [9]): 13.6 - 71.8%
Activity (MCF7 [10]): 40.72%
Activity (MCF7 [11]): 29.7%
pIC50 [12]: 7.22
inhibition of growth at 10 µM (NCI-H1299 [13]): 72.1%
Activity (MCF7 [14]): Active
Activity (MCF7 [15]): 29.58%
inhibition [16]: Dose-dependent effect
Activity (MCF7 [17]): 22.99%
Activity (MCF7 [18]): 19.64%
Activity (MCF7 [19]): 34.16%
Activity (MCF7 [20]): 21.55%
inhibition of growth at 1 µM (NCI-H1299 [21]): 40.3%
Ratio IC50 (MCF7 [22]): 3
Activity (MCF7 [23]): 55.26%
